Marks after values point to notes of the source that are not given here. Residues, ends and D or L forms follow the SMILES beside them.
Legend:
[1] = Single-dose i.v. pharmacokinetics in mice; assay type: in vivo, CD-1 mice; conditions: 5 mg/kg single i.v. bolus, n=4/time point
Summary of the method: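 Male and female CD-1 mice received a single 5 mg/kg i.v. bolus into the lateral tail vein, with 2/sex per time point. EDTA blood was taken by terminal cardiac puncture at 0.25, 1, 2, 4, 8 and 24 h; plasma was stored at −80°C. Sparse-sampling NCA used nominal times, linear-up/log-down AUC, and excluded values below LLOQ.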

[2] = Toxicity studies in cynomolgus monkeys: mortality, MTD, NOAEL; assay type: in vivo
Summary of the method: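 Cynomolgus monkeys were studied in two designs. Non-GLP range-finding: single ascending i.v. doses (0.3-10 mg/kg), then 15 mg/kg daily for 7 days, 1/sex; MTD was based on mortality, clinical observations and body weight. GLP: 0, 5, 10 or 15 mg/kg/day for 10 days by 60-min infusion, with a recovery group. NOAEL drew on clinical signs, clinical pathology and histopathology.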

[3] = Hematology of cynomolgus monkeys at the end of treatment; assay type: in vivo; conditions: median (IQR)
Summary of the method: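 GLP 10-day study in male and female cynomolgus monkeys (n = 3-5/sex/group) dosed once daily with 0 (placebo), 5, 10 or 15 mg/kg test compound by i.v. infusion over 60 ± 5 min. Hematology, serum chemistry and coagulation were taken at end of treatment and reported as median (IQR). Dose groups were compared by Kruskal-Wallis with Dunn's multiple comparison test.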

In the case of `CC[C@H](C)[C@@H]1NC(=O)[C@@H]2CSSC[C@H](NC(=O)[C@H](CCCNC(=N)N)NC(=O)[C@@H]3CSSC[C@H](NC1=O)C(=O)N[C@@H]([C@@H](C)O)C(=O)N[C@@H](CCCNC(=N)N)C(=O)NCC(=O)N[C@@H](Cc1ccccc1)C(=O)N3)C(=O)N[C@@H](CC(C)C)C(=O)N[C@H]1CSSC[C@H](NC(=O)[C@H](C(C)C)NC(=O)CNC(=O)[C@H](CCCNC(=N)N)NC(=O)[C@H](CCCNC(=N)N)NC1=O)C(=O)N[C@@H](CCCNC(=N)N)C(=O)N2` [RTD-1, Rhesus theta (θ) defensin-1] (HELM PEPTIDE1{G.F.C.R.C.L.C.R.R.G.V.C.R.C.I.C.T.R}$PEPTIDE1,PEPTIDE1,3:R3-16:R3|PEPTIDE1,PEPTIDE1,5:R3-14:R3|PEPTIDE1,PEPTIDE1,7:R3-12:R3|PEPTIDE1,PEPTIDE1,1:R1-18:R2$$$V2.0), the “AUC0-∞” value ([1]; pooled NCA) is reported as 12,497 ng · h/mL, the AUCτ ([1]; pooled NCA) is reported as 12,282 ng · h/mL and the CL ([1]; pooled NCA) is reported as 6.67 mL/min/kg. The MRT ([1]; pooled NCA) was 2.62 h, the λz ([1]; pooled NCA) was 0.114 h⁻¹ and the Cmax ([1]; pooled, estimate (SE)) was 8,919 (1,088)^b ng/mL. The mortality ([2]; GLP 10-day repeat-dose TK study, any dose level (5-15 mg/kg/day)) was “no mortality or unscheduled euthanasia”, the NOAEL ([2]; GLP 10-day repeat-dose i.v.) was 15 mg/kg/day and the “Basophils, absolute” value ([3]; female, 5 mg/kg/day) was 0.05 (0.01) 10^3/mm^3. For the same molecule, the “Eosinophils, absolute” value ([3]; female, 5 mg/kg/day) was 0.32 (0.27) 10^3/mm^3, the Hematocrit ([3]; female, 5 mg/kg/day) was 43.80 (3.15) % and the Hemoglobin ([3]; female, 5 mg/kg/day) was 12.90 (0.35) g/dL. For the same molecule, the “LUC, absolute” value ([3]; female, 5 mg/kg/day) was 0.11 (0.02) 10^3/mm^3, the “Lymphocytes, absolute” value ([3]; female, 5 mg/kg/day) was 3.40 (1.18) 10^3/mm^3 and the MCH ([3]; female, 5 mg/kg/day) was 21.20 (1.10) pg. The MCHC ([3]; female, 5 mg/kg/day) was 29.50 (1.35) g/dL, the MCV ([3]; female, 5 mg/kg/day) was 69.20 (1.70) fL and the “Monocytes, absolute” value ([3]; female, 5 mg/kg/day) was 0.53 (0.21) 10^3/mm^3. The “Neutrophils, absolute” value ([3]; female, 5 mg/kg/day) was 6.43 (2.10) 10^3/mm^3, the Platelets ([3]; female, 5 mg/kg/day) was 576.00 (58.00) 10^3/mm^3 and the RBC ([3]; female, 5 mg/kg/day) was 6.05 (0.47) 10^6/mm^3. The RDW ([3]; female, 5 mg/kg/day) was 15.10 (0.50) %, the “Reticulocytes, absolute” value ([3]; female, 5 mg/kg/day) was 53.60 (17.00) 10^9/L and the WBC ([3]; female, 5 mg/kg/day) was 12.70 (2.30) 10^3/mm^3. For the same molecule, the “Basophils, absolute” value ([3]; female, 10 mg/kg/day) was 0.06 (0.04) 10^3/mm^3, the “Eosinophils, absolute” value ([3]; female, 10 mg/kg/day) was 0.40 (0.06) 10^3/mm^3 and the Hematocrit ([3]; female, 10 mg/kg/day) was 38.50 (4.60) %. For the same molecule, the Hemoglobin ([3]; female, 10 mg/kg/day) was 10.70 (1.25) g/dL, the “LUC, absolute” value ([3]; female, 10 mg/kg/day) was 0.10 (0.01) 10^3/mm^3 and the “Lymphocytes, absolute” value ([3]; female, 10 mg/kg/day) was 4.46 (1.00) 10^3/mm^3. For the same molecule, the MCH ([3]; female, 10 mg/kg/day) was 20.20 (1.00) pg, the MCHC ([3]; female, 10 mg/kg/day) was 28.80 (0.70) g/dL and the MCV ([3]; female, 10 mg/kg/day) was 69.70 (4.30) fL. The “Monocytes, absolute” value ([3]; female, 10 mg/kg/day) was 0.66 (0.13) 10^3/mm^3, the “Neutrophils, absolute” value ([3]; female, 10 mg/kg/day) was 5.08 (5.64) 10^3/mm^3 and the Platelets ([3]; female, 10 mg/kg/day) was 497.00 (214.50) 10^3/mm^3. For the same molecule, the RBC ([3]; female, 10 mg/kg/day) was 5.30 (0.94) 10^6/mm^3, the RDW ([3]; female, 10 mg/kg/day) was 15.10 (0.70) % and the “Reticulocytes, absolute” value ([3]; female, 10 mg/kg/day) was 70.30 (33.40) 10^9/L. The WBC ([3]; female, 10 mg/kg/day) was 10.70 (6.80) 10^3/mm^3, the “Basophils, absolute” value ([3]; female, 15 mg/kg/day) was 0.12 (0.01) 10^3/mm^3 and the “Eosinophils, absolute” value ([3]; female, 15 mg/kg/day) was 0.34 (0.10) 10^3/mm^3. The Hematocrit ([3]; female, 15 mg/kg/day) was 38.50 (6.90) %, the Hemoglobin ([3]; female, 15 mg/kg/day) was 10.90 (1.70) g/dL and the “LUC, absolute” value ([3]; female, 15 mg/kg/day) was 0.16 (0.06) 10^3/mm^3. For the same molecule, the “Lymphocytes, absolute” value ([3]; female, 15 mg/kg/day) was 5.09 (2.32) 10^3/mm^3, the MCH ([3]; female, 15 mg/kg/day) was 19.90 (0.30) pg and the MCHC ([3]; female, 15 mg/kg/day) was 28.80 (1.10) g/dL. For the same molecule, the MCV ([3]; female, 15 mg/kg/day) was 68.90 (2.00) fL, the “Monocytes, absolute” value ([3]; female, 15 mg/kg/day) was 0.79 (0.15)^c 10^3/mm^3 and the “Neutrophils, absolute” value ([3]; female, 15 mg/kg/day) was 11.31 (5.67) 10^3/mm^3. For the same molecule, the Platelets ([3]; female, 15 mg/kg/day) was 513.00 (299.00) 10^3/mm^3, the RBC ([3]; female, 15 mg/kg/day) was 6.04 (1.28) 10^6/mm^3 and the RDW ([3]; female, 15 mg/kg/day) was 14.70 (1.80) %. The “Reticulocytes, absolute” value ([3]; female, 15 mg/kg/day) was 83.90 (46.10) 10^9/L, the WBC ([3]; female, 15 mg/kg/day) was 16.10 (5.40) 10^3/mm^3 and the “Basophils, absolute” value ([3]; male, 5 mg/kg/day) was 0.12 (0.08) 10^3/mm^3. For the same molecule, the “Eosinophils, absolute” value ([3]; male, 5 mg/kg/day) was 0.26 (0.12) 10^3/mm^3 and the Hematocrit ([3]; male, 5 mg/kg/day) was 43.10 (3.05) %.

— PMC8923172 (Antimicrobial Agents and Chemotherapy, 2022)
